Data reported in ChEMBL document CHEMBL2046350, “Bahamaolides A and B, antifungal polyene polyol macrolides from the marine actinomycete Streptomyces sp” (J Nat Prod, 2012).
In brackets after ≈: the same amount, converted by molar mass. Activity calls are given as the source filed them. No cut-off for these calls is given here.

Columns and labels:
[1] = tested on: Candida albicans; assay: Inhibition of candida albicans ICL assessed as formation of glyoxylate phenylhydrazone at 100 ug/ml after 30 mins by Dixon and Kornberg's method
[2] = tested on: Aspergillus fumigatus; assay: Antifungal activity against Aspergillus fumigatus HIC 6094 after 48 to 72 hrs; format: functional
Procedure, shortened: (§1)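 Candida albicans grown in YPD (1% yeast extract, 2% peptone, 2% dextrose) 48 h at 28 °C, harvested, washed twice with water; moulds grown on potato dextrose agar 2 weeks at 28 °C, spores washed and resuspended in PDB. Broth microdilution in PDB (10⁴ cells/mL) with compound added in 5% DMSO (0.5% DMSO solvent control); 28 °C, 48–72 h; MIC = lowest concentration inhibiting growth.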

[3] = tested on: Micrococcus luteus; assay: Antibacterial activity against Micrococcus luteus IFO 12708; format: functional, organism-based
[4] = tested on: Salmonella typhimurium; assay: Antibacterial activity against Salmonella typhimurium ATCC 14028; format: functional, organism-based; conditions: Salmonella enterica subsp. enterica serovar Typhimurium
[5] = tested on: Trichophyton mentagrophytes; assay: Antifungal activity against Trichophyton mentagrophytes IFO4 0996 after 48 to 72 hrs; format: functional; procedure, shortened: as §1
[6] = tested on: Bacillus subtilis; assay: Antibacterial activity against Bacillus subtilis ATCC 6633; format: functional, organism-based
[7] = tested on: Proteus vulgaris; assay: Antibacterial activity against Proteus vulgaris ATCC 3851; format: functional, organism-based
[8] = tested on: SK-HEP1; assay: Cytotoxicity against human SKHEP1 cells at 100 ug/ml; format: functional, cell-based
[9] = tested on: MDA-MB-231; assay: Cytotoxicity against human MDA-MB-231 cells at 100 ug/ml; format: functional, cell-based
[10] = tested on: Staphylococcus aureus; assay: Antibacterial activity against Staphylococcus aureus ATCC 6538p; format: functional, organism-based
[11] = tested on: Candida albicans; assay: Antifungal activity against Candida albicans ATCC 10231 after 48 to 72 hrs; format: functional; procedure, shortened: as §1
[12] = tested on: Trichophyton rubrum; assay: Antifungal activity against Trichophyton rubrum IFO 9185 after 48 to 72 hrs; format: functional; procedure, shortened: as §1
[13] = Inhibition of candida albicans ICL assessed as formation of glyoxylate phenylhydrazone after 30 mins by Dixon and Kornberg's method
[14] = tested on: Escherichia coli; assay: Antibacterial activity against Escherichia coli ATCC 35270; format: functional, organism-based
[15] = tested on: HCT-116; assay: Cytotoxicity against human HCT116 cells at 100 ug/ml; format: functional, cell-based
[16] = tested on: A549; assay: Cytotoxicity against human A549 cells at 100 ug/ml; format: functional, cell-based

inhibition [1] | MIC [2] | MIC [5] | MIC [11] | MIC [12] | IC50 [13] | Compound | Activity [3] | Activity [4] | Activity [6] | Activity [7] | Activity [8] | Activity [9] | Activity [10] | Activity [14] | Activity [15] | Activity [16] | Activity [2] | Activity [5] | Activity [11] | Activity [12]
inactive |  |  |  |  |  | C[C@@H]1[C@H](O)[C@@H](C)/C=C/C=C/C=C/C=C/C=C/C=C/C=C/[C@H](O[C@@H]2O[C@H](C)[C@@H](O)[C@H](N)[C@@H]2O)C[C@@H]2O[C@](O)(C[C@@H](O)C[C@@H](O)[C@H](O)CC[C@@H](O)C[C@@H](O)CC(=O)O[C@H]1C)C[C@H](O)[C@H]2C(=O)O |  |  |  |  |  |  |  |  |  |  |  |  |  | 
 | 12.5 µg/mL (≈ 17.6 µM) | 12.5 µg/mL (≈ 17.6 µM) | 12.5 µg/mL (≈ 17.6 µM) | 12.5 µg/mL (≈ 17.6 µM) | 10.8 µM | CC(C)[C@@H]1OC(=O)/C=C/C=C/C=C/C=C/C=C/C=C/C[C@@H](O)C[C@H](O)C[C@H](O)C[C@H](O)C[C@@H](O)C[C@H](O)C[C@@H](O)C[C@@H](O)C[C@@H](O)CC[C@@H]1C [BAHAMAOLIDE A] | inactive | inactive | inactive | inactive | inactive | inactive | inactive | inactive | inactive | inactive |  |  |  | 
 |  |  |  |  | 127 µM | CC(C)[C@@H]1OC(=O)/C=C/C=C/C=C/C=C/C=C/C=C\C[C@@H](O)C[C@H](O)C[C@H](O)C[C@H](O)C[C@@H](O)C[C@H](O)C[C@@H](O)C[C@@H](O)C[C@@H](O)CC[C@@H]1C [BAHAMAOLIDE B] | inactive | inactive | inactive | inactive | inactive | inactive | inactive | inactive | inactive | inactive | inactive | inactive | inactive | inactive
